Data set [1] in a line: Cytotoxicity against human H9 cells by MTS assay. Type of data set: cell-based. (Tetrazolium dyes change colour on reduction, which living cells bring about.)
For data set [2], the system named is Human immunodeficiency virus 1. Put plainly: Antiviral activity against X4 tropic HIV-1 clone pNL4-3 infected in H9 cells assessed as reduction in p24 antigen after 4 days by ELISA. Type of data set: functional, organism-based. To be noted: Human immunodeficiency virus 1, pNL4-3, H9, 96 h. In general terms: ELISA stands for enzyme-linked immunosorbent assay.

The test system of data set [3] is 293T. Kind of data set: Inhibition of full-length X4 tropic HIV-1 clone pNL4-3 Vif/human APOBEC3G complex transfected in human 293T cells measured at 50 uM after 48 hrs by GFP-based fluorescence assay relative to control. Type of data set: cell-based. An outline of the steps:
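This was the primary screen in 293T cells co-transfected with HA-Vif and A3G-GFP plasmids (Lipofectamine 2000) and given a single compound concentration. DMSO-only wells and A3G-GFP-only transfected wells served as controls. GFP was read after 48 h. A3G-GFP MFI fold change was scored as −, none or <1; +, 1–2; ++, 2–3; +++, >3.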

pIC50: −log10 of the molar value.

As to `CC(C)N(c1ccc(/C=C(\C#N)c2nc3ccccc3[nH]2)cc1)C(C)C`, in data set [1], the CC50 – broadly, the concentration at which the toxic effect on the cells reaches its halfway point – was above 50 µM. In data set [2], the pIC50 (as a rule, −log10 of the IC50, conventionally taken in molar units) is 5.48. Moreover, the fold change (FC) in data set [3] came to 2.
The corresponding values for `CCN(CC)c1ccc(/C=C(\C#N)c2nc3ccccc3s2)cc1` are above 50 µM, 5.23 and above 3.
The molecule `N#C/C(=C\c1ccc2[nH]ncc2c1)c1nc2ccccc2[nH]1` gave a CC50 in data set [1] above 50 µM. In addition, the pIC50 in data set [2] was 6.44. The molecule further gave a fold change (FC) in data set [3] of 2.
As to `CC(=O)Nc1ccc(/C=C(\C#N)c2nc3ccccc3[nH]2)cc1`, the CC50 in data set [1] is above 50 µM. The pIC50 in data set [2] is below 4.30. This molecule also yielded a fold change (FC) in data set [3] below 1.
On the same counts, the results for `CCN(CC)c1ccc(/C=C(\C#N)c2nc3ccncc3[nH]2)cc1` are above 50 µM, 5.14 and 2.
The corresponding values for `CN(C)c1ccc(/C=C(\C#N)c2nc3ccccc3[nH]2)c(O)c1` are above 50 µM, below 4.30 and above 3.
On the same counts, the results for `CS(=O)(=O)c1ccc(/C=C(\C#N)c2nc3ccccc3[nH]2)cc1` are above 50 µM, below 4.30 and below 1.
In turn, `CCN(CC)c1ccc(/C=C(\C#N)c2nc3cc(Br)ccc3[nH]2)cc1` displayed a CC50 in data set [1] above 50 µM. Moreover, the negative logarithm of the IC50 (pIC50) in data set [2] is below 4.30. Besides, the fold change (FC) in data set [3] was found to be 2.
The corresponding values for `CCN(CC)c1ccc(/C=C(\C#N)c2nc3cc(C(F)(F)F)ccc3[nH]2)cc1` are above 50 µM, 5.95 and 2.
On the same counts, the results for `CCN(CC)c1ccc(/C=C(\C#N)c2nc3cc(Cl)ccc3[nH]2)cc1` are above 50 µM, below 4.30 and 2.
On to `CCN(CCO)c1ccc(/C=C(\C#N)c2nc3ccccc3[nH]2)cc1`, for which the CC50 in data set [1] is above 50 µM. Also, in data set [2], the pIC50 was 5.21. Further, the fold change (FC) in data set [3] is 1.
The corresponding values for `CCN(CC)c1ccc(/C=C(\C#N)c2nc3cc(Cl)c(Cl)cc3[nH]2)cc1` are above 50 µM, 5.90 and above 3.
The corresponding values for `CCN(CC)c1ccc(/C=C(\C#N)c2nc3cc(OC)ccc3[nH]2)cc1` are above 50 µM, 5.35 and 2.
Regarding `Cc1ccc(/C=C(\C#N)c2nc3ccccc3[nH]2)cc1`, the CC50 in data set [1] is above 50 µM. Also, the pIC50 in data set [2] was below 4.30. Also, the fold change (FC) in data set [3] was below 1.
In data set [1], `N#C/C(=C\c1ccc(N2CCCC2)cc1)c1nc2ccccc2[nH]1` came in with a CC50 above 50 µM. The pIC50 in data set [2] was below 4.30. This molecule registered a fold change (FC) in data set [3] below 1.
As for `CCN(CC)c1ccc(/C=C(\C#N)c2nc3cc(C(=O)OC)ccc3[nH]2)cc1`, in data set [1], the CC50 is above 50 µM. Moreover, the pIC50 in data set [2] is 5.77. In addition, the fold change (FC) in data set [3] was determined as 2.
The corresponding values for `CCN(CC)c1ccc(/C=C(\C#N)c2nc3ccccc3o2)cc1` are above 50 µM, 5.62 and 2.
As for `N#C/C(=C\c1ccc(-n2ccnc2)cc1)c1nc2ccccc2[nH]1`, in data set [1], the CC50 was above 50 µM. Further, in data set [2], the pIC50 is below 4.30. The molecule further had a fold change (FC) in data set [3] below 1.
On the same counts, the results for `N#C/C(=C\c1ccc(C(=O)O)cc1)c1nc2ccccc2[nH]1` are above 50 µM, below 4.30 and below 1.
The corresponding values for `CCN(CC)c1ccc(/C=C(\C#N)c2nc3ccccc3n2C2CC2)cc1` are above 50 µM, below 4.30 and below 1.
The corresponding values for `CCN(CC)c1ccc(/C=C(\C#N)c2nc3ccccc3[nH]2)c(O)c1` are above 50 µM, 5.82 and above 3.
Consider `CCN(CC)c1ccc(/C=C(\C#N)c2nc3cc(C(=O)O)ccc3[nH]2)cc1`, for which the CC50 in data set [1] is above 50 µM. Further, in data set [2], the pIC50 is below 4.30. Moreover, in data set [3], the fold change (FC) came to 2.
On the same counts, the results for `COc1cc(/C=C(\C#N)c2nc3ccccc3[nH]2)ccc1N(C)C` are above 50 µM, 6.54 and 1.
On the same counts, the results for `CCN(CC)c1ccc(/C=C(\C#N)c2nc3cc(C(C)(C)C)ccc3[nH]2)cc1` are above 50 µM, 5.98 and above 3.
In data set [1], `N#C/C(=C\c1ccc2[nH]ccc2c1)c1nc2ccccc2[nH]1` gave a CC50 above 50 µM. For the same molecule, the pIC50 in data set [2] was 6.14. The same molecule returned a fold change (FC) in data set [3] above 3.
As to `COc1cc(OC)c(OC)cc1/C=C(\C#N)c1nc2ccccc2[nH]1`, the CC50 in data set [1] was above 50 µM. For the same molecule, the pIC50 in data set [2] is below 4.30. The molecule further gave a fold change (FC) in data set [3] of 1.
The corresponding values for `CCN(CC)c1ccc(/C=C(\C#N)c2nc3cc(C)c(C)cc3[nH]2)cc1` are above 50 µM, 5.79 and above 3.
On the same counts, the results for `COc1ccc(/C=C(\C#N)c2nc3ccccc3[nH]2)cc1OC` are above 50 µM, below 4.30 and 1.
The corresponding values for `N#C/C(=C\c1ccc(N2CCOCC2)cc1)c1nc2ccccc2[nH]1` are above 50 µM, below 4.30 and above 3.
For the molecule `CCN(CC)c1ccc(CC(C#N)c2nc3ccccc3[nH]2)cc1` (stereo unspecified), in data set [1], the CC50 is above 50 µM. The pIC50 in data set [2] was below 4.30. In data set [3], this molecule registered a fold change (FC) below 1.
On the same counts, the results for `CN1CCN(c2ccc(/C=C(\C#N)c3nc4ccccc4[nH]3)cc2)CC1` are above 50 µM, below 4.30 and below 1.
The corresponding values for `CCN(CC)c1ccc(/C=C(\C#N)c2nc3ccccc3n2CC)cc1` are above 50 µM, below 4.30 and below 1.
Consider `CCN(CC)c1ccc2cc(-c3nc4ccccc4[nH]3)c(=O)oc2c1`, for which, in data set [1], the CC50 is above 50 µM. Also, the pIC50 in data set [2] was 6.62. Moreover, the fold change (FC) in data set [3] is above 3.
The corresponding values for `CCN(CC)c1ccc(/C=C(\C#N)c2nc3cc(OC(F)(F)F)ccc3[nH]2)cc1` are above 50 µM, 5.87 and above 3.
On the same counts, the results for `CCCN(CCC)c1ccc(/C=C(\C#N)c2nc3ccccc3[nH]2)cc1` are above 50 µM, 5.96 and 2.
The corresponding values for `CCN(CC)c1ccc(/C=C(\C#N)c2nc3cccnc3[nH]2)cc1` are above 50 µM, 5.45 and 2.
For the molecule `CCN(CC)c1ccc(/C=C(\C#N)c2nc3cc(SC)ccc3[nH]2)cc1`, the CC50 in data set [1] is above 50 µM. Also, the pIC50 in data set [2] was 6.12. For the same molecule, in data set [3], the fold change (FC) is 2.
In turn, `CN(C)c1ccc(/C=C(\C#N)c2nc3ccccc3[nH]2)cc1` returned a CC50 in data set [1] above 50 µM. In data set [2], the pIC50 is 6.29. Also, the fold change (FC) in data set [3] was determined as 2.
The corresponding values for `CCc1ccc(/C=C(\C#N)c2nc3ccccc3[nH]2)cc1` are above 50 µM, below 4.30 and below 1.
On the same counts, the results for `CC(C)c1ccc(/C=C(\C#N)c2nc3ccccc3[nH]2)cc1` are above 50 µM, below 4.30 and below 1.
The corresponding values for `CCN(CC)c1ccc(/C=C(\C#N)c2nc3cc(F)ccc3[nH]2)cc1` are above 50 µM, below 4.30 and above 3.
`COc1ccc(/C=C(\C#N)c2nc3ccccc3[nH]2)cc1` registered a CC50 in data set [1] above 50 µM. Also, the pIC50 in data set [2] is 5.55. In data set [3], this molecule showed a fold change (FC) of 2.
The corresponding values for `CCN(CC)c1cccc(/C=C(\C#N)c2nc3ccccc3[nH]2)c1` are above 50 µM, below 4.30 and below 1.
The corresponding values for `CCN(CC)c1ccc(/C=C(\C#N)c2nc3cc(N(C)C)ccc3[nH]2)cc1` are above 50 µM, 5.57 and 1.
The corresponding values for `COc1cc(/C=C(\C#N)c2nc3ccccc3[nH]2)cc(OC)c1OC` are above 50 µM, below 4.30 and 1.
For the molecule `N#C/C(=C\c1ccc(-c2ccccc2)cc1)c1nc2ccccc2[nH]1`, the CC50 in data set [1] is above 50 µM. The pIC50 in data set [2] is below 4.30. The fold change (FC) in data set [3] is below 1.
On the same counts, the results for `CCN(CC)c1ccc(/C=C(\C#N)c2nc3ccccc3n2C)cc1` are above 50 µM, below 4.30 and below 1.
